Active and inactive are the calls of the source. The calls are words filed in the database; no cut-off is given here.
What was measured:
Namalwa [1] = assay: Activation of Namalwa cell expressing CD1D-TCR in human MAD11 cells assessed as TH1-mediated TNFalpha secretion after 6 hrs relative to control; format: cell-based
How it was run: (§1)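 Human CD1d-transduced HeLa or Namalwa cells, 30000/well, incubated overnight at 37 °C with graded glycolipid (DMSO), washed twice, then cocultured 6 h at 37 °C with 15000 Vα24+/Vβ11+ human iNKT cells in RPMI without IL-2. TNF-α in cell-free supernatant measured by WEHI 164 cytotoxicity (MTT). No-glycolipid background subtracted. Mean of triplicates; at least 3 experiments.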

Mus musculus [2] = assay: Induction of CD1D-TCR-dependent NKT cell activation in C57BL/6J mouse assessed as IL-4 production at 100 ug/kg, ip relative to KRN7000; format: functional
How it was run: (§2)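 Female C57BL/6J mice, 6–8 weeks old, given 100 μg/kg glycolipid ip in 0.1 mL of 10% DMSO in 0.9% NaCl. Sera collected at several time points after injection; six mice per time point. Serum IFN-γ, IL-4 and TNF-α measured by ELISA. Time courses compared as area under the curve against KRN7000.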

Namalwa [3] = assay: Activation of Namalwa cell expressing CD1D-TCR in human MAD11 cells assessed as TH1-mediated IFN-gamma secretion after 6 hrs by ELISA relative to KRN7000; format: cell-based
How it was run: (§3)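 APCs (hCD1d-transduced HeLa or Namalwa) plated 30000/well, loaded overnight at 37 °C with glycolipid titration in DMSO, washed twice. Vα24/Vβ11-sorted human iNKT line (15000 cells, no IL-2) added for 6 h at 37 °C. Supernatant IFN-γ measured by ELISA. No-glycolipid background subtracted. Mean of triplicates, SD shown. KRN7000 reference; untransduced APCs as negative control.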

Mus musculus [4] = assay: Induction of CD1D-TCR-dependent NKT cell activation in C57BL/6J mouse assessed as IFN-gamma production at 100 ug/kg, ip relative to KRN7000; format: functional; how it was run: as §2
MAD11 [5] = assay: Activation of Hela cell expressing human CD1D-TCR in human MAD11 cells assessed as TH1-mediated IFN-gamma secretion after 6 hrs by ELISA relative to KRN7000; format: cell-based; how it was run: as §3
Namalwa [6] = assay: Activation of Namalwa cell expressing CD1D-TCR in human MAD11 cells assessed as TH2-mediated IL-13 secretion after 48 hrs by ELISA relative to KRN7000; format: functional, cell-based
How it was run: (§4)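 The hCD1d-transduced HeLa or Namalwa presenting cells were plated at 7500/well and pulsed overnight at 37 °C with increasing glycolipid concentrations in DMSO, then washed. 15000 sorted human iNKT cells were added without IL-2 for 48 h at 37 °C. IL-13 in supernatant was measured by ELISA, minus background without glycolipid. Triplicate mean ± SD, with KRN7000 as reference.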

MAD11 [7] = assay: Activation of Hela cell expressing human CD1D-TCR in human MAD11 cells assessed as TH1-mediated TNFalpha secretion after 6 hrs relative to control; format: cell-based; how it was run: as §1
MAD11 [8] = assay: Activation of Hela cell expressing human CD1D-TCR in human MAD11 cells assessed as TH2-mediated IL-13 secretion after 48 hrs by ELISA relative to KRN7000; format: functional, cell-based; how it was run: as §4
Mus musculus [9] = assay: Induction of CD1D-TCR-dependent NKT cell activation in C57BL/6J mouse assessed as ratio of IFNgamma/IL-4 production at 100 ug/kg, ip relative to KRN7000; format: functional
How it was run: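 Female C57BL/6J mice, 6–8 weeks old, received 100 μg/kg ip in 0.1 mL of 10% DMSO/0.9% NaCl. Serial serum samples were taken, six mice per time point. IFN-γ and IL-4 were measured by ELISA, and the ratio of AUC IFN-γ to AUC IL-4 was computed.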

Mus musculus [10] = assay: Induction of CD1D-TCR-dependent NKT cell activation in C57BL/6J mouse assessed as TNF-alpha production at 100 ug/kg, ip relative to KRN7000; format: functional; how it was run: as §2
Mus musculus [11] = assay: Induction of CD1D-TCR-dependent NKT cell activation in C57BL/6J mouse assessed as IFN-gamma production at 100 ug/kg, ip measured after 8 hrs relative to KRN7000; format: functional; how it was run: as §2

SMILES	Activity (Namalwa [1])	Ratio (Mus musculus [2])	Activity (Namalwa [3])	Activity (Mus musculus [4])	Activity (MAD11 [5])	Activity (Namalwa [6])	Activity (MAD11 [7])	Activity (MAD11 [8])	Ratio (Mus musculus [9])	Activity (Mus musculus [10])	Activity (Mus musculus [11])
CCCCCCCCCCCCCCCCCCCCCCCCCC(=O)N[C@H](CCCCCCCCCCCCCCC)CO[C@H]1O[C@H](CO)[C@H](O)[C@H](O)[C@H]1O	Active	0.35	Active	70%	Active	Active	Active	Active	1.86	40%	
CCCCCCCCCCCCCCCCCCCCCCCCCC(=O)N[C@@H](CO[C@H]1O[C@H](CO)[C@H](O)[C@H](O)[C@H]1O)C(F)(F)CCCCCCCCCCCCCCC	Active	0.35	Active		Active	Active	Active	Active	1.31	32%	Active
CCCCCCCCCCCCCCCCCCCCCCCCCC(=O)N[C@@H](CO[C@H]1O[C@H](CO)[C@H](O)[C@H](O)[C@H]1O)[C@H](O)[C@H](O)CCCCCCCCCCCCCC	Active		Active		Active	Active	Active	Active			
CCCCCCCCCCCCCCCCCCCCCCCCCC(=O)N[C@@H](CO[C@H]1O[C@H](CO)[C@H](O)[C@H](O)[C@H]1O)[C@H](F)CCCCCCCCCCCCCC	Active	0.35	Active		Active	Active	Active	Active	0.78	23%	30%

From ChEMBL document CHEMBL2029280, “3-fluoro- and 3,3-difluoro-3,4-dideoxy-KRN7000 analogues as new potent immunostimulator agents: total synthesis and biological evaluation in human invariant natural killer T cells and mice” (2012)
